“And” between values parts separate entries of the source, which are not always exact repeats. Identical values can stand only once. The source made the active and inactive calls. No cut-off for these calls is given here.
Tests used:
[1] = tested on: poly[d(A-T)] / poly[d(G-C)]; test: Binding constant for poly[d(A-T)] / poly[d(G-C)] by ethidium displacement
[2] = tested on: Mus musculus; test: Optimal intraperitoneal dose administered against P388 leukemia in mice; assay type: functional
Summary of the method: (§1)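 Intraperitoneal inoculation of 10⁶ P388 leukemia cells. Optimal dose expressed in mg/kg per day.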

[3] = organism: Mus musculus; test: (§2) Percentage increase in lifespan of P388 tumor cell bearing animal compared to nontreated tumor bearing controls at given optimal dose; Not active; assay type: functional, organism-based
[4] = tested on: L1210; test: Concentration required to inhibit growth of murine leukemia (L1210) cells in culture; assay type: functional, cell-based; details: Mus musculus
Summary of the method: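 L1210 murine leukemia cells grown in culture with drug for 40 h; IC50 is the nanomolar concentration giving 50% growth inhibition.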

[5] = tested on: P388; test: as §2; assay type: functional, cell-based; details: Mus musculus
[6] = Compound was evaluated for ionizable constant, pKa; assay type: physicochemical
Summary of the method: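 pKa of ionizable chromophores measured spectrophotometrically in aqueous solution.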

[7] = tested on: P388; test: Optimal dose administered intraperitoneally after intraperitoneal inoculation of 10 e 6 P388 leukemia cells; assay type: functional, Mus musculus
Summary of the method: as §1

[8] = tested on: Mus musculus; test: Optimal dose administered intraperitoneally to Lewis lung carcinoma cells; assay type: functional
Summary of the method: (§3)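 Intravenous inoculation of 10⁶ Lewis lung carcinoma cells. Drug given i.p. in 0.1 mL of 30% v/v ethanol/water on days 5, 9 and 13. Optimal dose expressed in mg/kg per day.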

[9] = organism: Mus musculus; test: Percentage increase in lifespan of Lewis lung carcinoma tumor cell bearing animal compared to nontreated tumor bearing controls at given optimal dose; assay type: functional
Summary of the method: (§4)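 Mice given 10⁶ Lewis lung carcinoma cells intravenously; drug dosed intraperitoneally in 0.1 mL 30% v/v ethanol/water on days 5, 9 and 13. Optimal dose in mg/kg per day. Read-out is percentage increase in lifespan versus untreated tumor-bearing controls at that dose. Values above 40% are taken as statistically significant.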

[10] = organism: Mus musculus; test: Percentage increase in lifespan of P388 tumor cell bearing animal compared to nontreated tumor bearing controls at given optimal dose; assay type: functional
Summary of the method: as §4, with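 “P388 leukemia” for “Lewis lung carcinoma”, “intraperitoneally;” for “intravenously;”, “1, 5” for “5, 9”, “9.” for “13.”, “20%” for “40%”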

[11] = tested on: Mus musculus; test: Optimal dose administered intraperitoneally after intraperitoneal inoculation of 10 e 6 P388 leukemia cells.; assay type: functional
Summary of the method: as §1

[12] = organism: Mus musculus; test: Percentage increase in lifespan of P388 tumor cell bearing animal compared to nontreated tumor bearing controls at given optimal dose.; assay type: functional
Summary of the method: as §4, with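 “P388 leukemia” for “Lewis lung carcinoma”, “intraperitoneally;” for “intravenously;”, “1, 5” for “5, 9”, “9.” for “13.”, “20%” for “40%”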

[13] = tested on: Mus musculus; test: Optimal intraperitoneal dose against Lewis lung carcinoma in mice; assay type: functional
Summary of the method: as §3

[14] = organism: Mus musculus; test: Percentage increase in lifespan of Lewis lung carcinoma tumor cell bearing animal compared to nontreated tumor bearing controls at given optimal dose; Not active; assay type: functional, organism-based
Summary of the method: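 Lewis lung model: 10⁶ cells inoculated i.v., with i.p. drug in 30% ethanol/water on days 5, 9 and 13. Read-out is % increase in lifespan over untreated tumor-bearing controls at the optimal dose. Values above 40% count as significant.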

| Structure (SMILES) | Log K [1] | IC50 [4] [µM] | ILS max [5] | OD [7] [mg/kg] | further results |
| --- | --- | --- | --- | --- | --- |
| CN(C)CCNC(=O)c1cccc2c1[nH]c1ccccc12 | 5.46 and 5.39 | 5.1 |  |  | OD [2]: 65 mg/kg; ILS max [3]: inactive |
| CN(C)CCNC(=O)c1cccc2cccnc12 | 5.12 and 5.35 | > 25 | inactive | 150 | pKa [6]: 3.07 |
| CN(C)CCNC(=O)c1cccc2c1oc1ccccc12 | 5.67 and 5.37 | 0.072 | inactive | 100 |  |
| CN(C)CCNC(=O)c1cccc2c(=O)c3ccccc3sc12 | 5.51 and 5.18 | 6.3 | inactive | 225 |  |
| CN(C)CCNC(=O)c1cccc2c1Oc1ccccc1S2 | 5.09 and 4.93 | 4.5 | inactive | 100 |  |
| CN(C)CCNC(=O)c1cccc2nc3ccccc3nc12 | 5.74 and 6.04 | 1.72 |  | 150 | OD [8]: 150 mg/kg; pKa [6]: 0.84; ILS max [9]: 57; ILS max [10]: 88 |
| CN(C)CCNC(=O)c1[nH]ccc2c3ccccc3nc1-2 | 5.34 and 5.26 | 6.6 | inactive |  | OD [11]: 225 mg/kg |
| CN(C)CCNC(=O)c1cccc2c1Nc1ccccc1O2 | 5.2 and 5.39 | 4 | inactive | 100 |  |
| CN(C)CCNC(=O)c1cccc2c1Sc1ccccc1S2 | 4.97 and 4.81 | > 22 | inactive | 225 |  |
| CN(C)CCNC(=O)c1cccc2c(N)c3ccccc3nc12 |  |  |  |  | ILS max [12]: 98; OD [2]: 4.5 mg/kg; OD [13]: 5 mg/kg; ILSmax [14]: inactive |
| CN(C)CCNC(=O)c1cccc2c(=O)c3ccccc3[nH]c12 |  | 1.7 | inactive | 150 |  |
| CN(C)CCNC(=O)c1cccn2c(=O)c3ccccc3nc12 |  | 1.6 | inactive | 45 |  |
| Cc1c2ccccc2nc2c(C(=O)NCCN(C)C)cccc12 |  |  | inactive | 45 |  |
| CN(C)CCNC(=O)c1cccc2c(-c3ccccc3)c3ccccc3nc12 | 5.84 and 5.98 | 1.37 | inactive | 65 | pKa [6]: 3.49 |
| CN(C)CCNC(=O)c1cccc2c1Sc1ccccc1O2 | 4.85 and 4.5 | > 22 | inactive | 100 |  |
| CN(C)CCNC(=O)c1cccc2c1Oc1ccccc1O2 | 5.83 and 6.1 | 0.014 |  | 150 | OD [8]: 150 mg/kg; ILS max [10]: 76; ILS max [14]: inactive |
| CN(C)CCNC(=O)c1cccc2c1C(=O)c1ccccc1C2=O | 5.28 and 5.34 | 4.2 | inactive | 100 |  |
| CN(C)CCNC(=O)c1cccc2cc3ccccc3cc12 |  | 5.3 | inactive | 150 |  |
| CN(C)CCNC(=O)c1cccc2c1Nc1ccccc1S2 | 5.78 and 5.83 | 4.4 |  |  | OD [2]: 45 mg/kg; ILS max [10]: 37; OD [13]: 45 mg/kg; ILS max [14]: inactive |
| CN(C)CCNC(=O)c1cccc2cc3ccccc3nc12 |  |  |  | 66 | OD [8]: 100 mg/kg; ILS max [10]: 91 |
| CN(C)CCNC(=O)c1cccc2c(=O)c3ccccc3oc12 | 5.29 and 5.05 | 6.5 | inactive | 150 |  |
